Source: ChEMBL document CHEMBL1154929, “Novel tetrahydrochinoline derived CETP inhibitors” (Bioorg Med Chem Lett, 2010)

How the values were obtained:
[1] = target: T1, Cholesteryl ester transfer protein (Homo sapiens, UniProt P11597); assay: Inhibition of CETP assessed as cholesterol ester transfer after 4 hrs by microemulsion based fluorescence assay
T1 sequence (P11597 whole entry): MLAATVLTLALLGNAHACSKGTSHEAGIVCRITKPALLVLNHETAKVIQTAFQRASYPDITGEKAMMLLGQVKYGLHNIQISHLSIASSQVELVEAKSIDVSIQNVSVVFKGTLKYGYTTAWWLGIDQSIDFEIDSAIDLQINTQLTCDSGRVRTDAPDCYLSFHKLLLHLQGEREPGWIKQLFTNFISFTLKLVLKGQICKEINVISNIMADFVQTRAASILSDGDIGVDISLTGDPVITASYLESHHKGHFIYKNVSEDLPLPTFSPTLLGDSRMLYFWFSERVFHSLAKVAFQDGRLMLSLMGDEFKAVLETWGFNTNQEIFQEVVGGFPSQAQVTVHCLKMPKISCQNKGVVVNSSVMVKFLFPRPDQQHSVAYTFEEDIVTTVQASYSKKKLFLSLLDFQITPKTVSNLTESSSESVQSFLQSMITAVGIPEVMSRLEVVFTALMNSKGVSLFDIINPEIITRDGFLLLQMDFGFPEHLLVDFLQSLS
Summary of the method: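 CETP-containing sample (1–3 µg CETP enriched from human plasma) incubated at 37 °C for 4 h with compound in DMSO and a liposome emulsion (1 vol donor, 1 vol buffer, 2 vol acceptor). Liposomes were made by dioxane injection into 50 mM Tris/HCl pH 7.3, 150 mM NaCl, 2 mM EDTA, then sonicated. Read-out was the fluorescence increase versus a DMSO control.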

[2] = target: T1, Cholesteryl ester transfer protein; assay: Inhibition of human plasma CETP assessed as cholesterol ester transfer after 24 hrs by fluorescence assay; format: cell-free
Summary of the method: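 Donor liposomes (12% v/v) and compound in DMSO (2% v/v) added to human plasma (86% v/v) and incubated at 37 °C for 24 h. Transfer was taken as the fluorescence change at 510/520 nm, compared with a DMSO control.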

[3] = target: T1, Cholesteryl ester transfer protein; assay: Inhibition of human plasma CETP assessed as [3H]cholesterol ester transfer after 18 hrs by scintillation proximity assay; format: cell-free
Summary of the method: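 Scintillation proximity assay. HDL-³H-cholesteryl ester (~50,000 cpm) and biotin-LDL were incubated at 37 °C for 18 h with CETP (1 mg/ml stock) in […]/0.15 M NaCl/0.1% BSA/0.05% NaN₃ pH 7.4. Compound was dissolved in 10% DMSO/1% BSA. Streptavidin SPA beads were added with 1 h shaking, then scintillation counting. Buffer-only and CETP incubations served as controls.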

[4] = Oral bioavailability in rat; format: ADME, organism-based; details: in vivo
[5] = Half life in mouse plasma; format: ADME, organism-based
[6] = Half life in dog plasma; format: ADME, organism-based, Canis lupus familiaris
[7] = Oral bioavailability in dog; format: ADME, organism-based, Canis lupus familiaris; details: in vivo
[8] = Half life in rat plasma; format: ADME, organism-based

IC50 [1]	Structure (SMILES)	other results
0.5 µM	CC1(C)Cc2nc(C3CCCC3)c(C(=O)c3ccc(C(F)(F)F)cc3)c(C3CCN(C(=O)OCc4ccccc4)CC3)c2[C@@H](O)C1	
15 µM	CC1(C)Cc2nc(C3CCCC3)c(C(=O)c3ccc(C(F)(F)F)cc3)c(CN3CCCCC3)c2[C@@H](O)C1	
15 µM	CC1(C)Cc2nc(C3CCCC3)c(C(=O)c3ccc(C(F)(F)F)cc3)c(CCl)c2[C@@H](O)C1	
0.055 µM	O=C(c1ccc(C(F)(F)F)cc1)c1c(C2CCCC2)nc2c(c1C1CCCCC1)[C@@H](O)CC1(CCC1)C2	
2 µM	CCC(C)c1c(C(=O)c2ccc(C(F)(F)F)cc2)c(C2CCCC2)nc2c1[C@@H](O)CC(C)(C)C2 (stereo not given in full)	
3 µM	CC1(C)Cc2nc(C3CCCC3)c(C(=O)c3ccc(C(F)(F)F)cc3)c(CC(F)(F)F)c2[C@@H](O)C1	
> 20 µM	CCOC(=O)c1c(C(=O)c2ccc(C(F)(F)F)cc2)c(C2CCCC2)nc2c1[C@@H](O)CC(C)(C)C2	
> 20 µM	CC1(C)Cc2nc(C3CCCC3)c(C(=O)c3ccc(C(F)(F)F)cc3)c(C3CCNCC3)c2[C@@H](O)C1	
0.07 µM	CC(C)c1nc2c(c(C3CCCCC3)c1[C@@H](O)c1ccc(C(F)(F)F)cc1)[C@@H](O)CC1(CCC1)C2	
0.06 µM	CC1(C)Cc2nc(C3CCCC3)c(C(=O)c3ccc(C(F)(F)F)cc3)c(C3CCCCC3)c2[C@@H](O)C1	
4 µM	CC1(C)Cc2nc(C3CCCC3)c(C(=O)c3ccc(C(F)(F)F)cc3)c(N3CCCC3)c2[C@@H](O)C1	
0.03 µM	CC(C)c1nc2c(c(C3CCCCC3)c1[C@@H](F)c1ccc(C(F)(F)F)cc1)[C@@H](O)CC(C)(C)C2	IC50 [2]: 0.075 µM; IC50 [3]: 0.023 µM
0.039 µM	CC1(C)Cc2nc(C3CCCC3)c(Cc3ccc(C(F)(F)F)cc3)c(C3CCCCC3)c2[C@@H](O)C1	IC50 [2]: 0.3 µM
0.017 µM	CC(C)c1nc2c(c(C3CCCCC3)c1[C@@H](F)c1ccc(C(F)(F)F)cc1)[C@@H](O)CC1(CCC1)C2	IC50 [2]: 0.07 µM; IC50 [3]: 0.033 µM
0.1 µM	O[C@@H](c1ccc(C(F)(F)F)cc1)c1c(C2CCCC2)nc2c(c1C1CCCCC1)[C@@H](O)CC1(CCC1)C2	
0.022 µM	O[C@H]1CC2(CCC2)Cc2nc(C3CCCC3)c([C@@H](F)c3ccc(C(F)(F)F)cc3)c(C3CCCCC3)c21	IC50 [2]: 0.06 µM; IC50 [3]: 0.062 µM
0.031 µM	CC1(C)Cc2nc(C3CCCC3)c([C@@H](F)c3ccc(C(F)(F)F)cc3)c(-c3ccc(F)cc3)c2[C@@H](O)C1	
0.024 µM	CC(C)c1nc2c(c(-c3ccc(F)cc3)c1[C@@H](F)c1ccc(C(F)(F)F)cc1)[C@@H](O)CC1(CCC1)C2	
4.5 µM	CCc1c(C(=O)c2ccc(C(F)(F)F)cc2)c(C2CCCC2)nc2c1[C@@H](O)CC(C)(C)C2	
0.033 µM	CC(C)c1nc2c(c(C3CCCCC3)c1C(=O)c1ccc(C(F)(F)F)cc1)[C@@H](O)CC1(CCC1)C2	
3 µM	CC1(C)Cc2nc(C3CCCC3)c(C(=O)c3ccc(C(F)(F)F)cc3)c(C3CC3)c2[C@@H](O)C1	
0.09 µM	CC1(C)Cc2nc(C3CCCC3)c(C(=O)c3ccc(C(F)(F)F)cc3)c(C3CCCC3)c2[C@@H](O)C1	
0.07 µM	O=C(c1ccc(C(F)(F)F)cc1)c1c(C2CCCC2)nc2c(c1C1CCCC1)[C@@H](O)CC1(CCC1)C2	
0.07 µM	CC(C)c1nc2c(c(C3CCCCC3)c1C(=O)c1ccc(C(F)(F)F)cc1)[C@@H](O)CC(C)(C)C2	
2 µM	CCCCCc1c(C(=O)c2ccc(C(F)(F)F)cc2)c(C2CCCC2)nc2c1[C@@H](O)CC(C)(C)C2	
0.6 µM	CC(C)c1c(C(=O)c2ccc(C(F)(F)F)cc2)c(C2CCCC2)nc2c1[C@@H](O)CC(C)(C)C2	
0.3 µM	CC(C)c1c(C(=O)c2ccc(C(F)(F)F)cc2)c(C2CCCC2)nc2c1[C@@H](O)CC1(CCC1)C2	
0.6 µM	CCCc1c(C(=O)c2ccc(C(F)(F)F)cc2)c(C2CCCC2)nc2c1[C@@H](O)CC1(CCC1)C2	
0.08 µM	CC(C)c1nc2c(c(C3CCCCC3)c1[C@@H](O)c1ccc(C(F)(F)F)cc1)[C@@H](O)CC(C)(C)C2 (relative stereo)	
0.1 µM	CC1(C)Cc2nc(C3CCCC3)c([C@@H](O)c3ccc(C(F)(F)F)cc3)c(C3CCCCC3)c2[C@@H](O)C1 (relative stereo)	

Structure (SMILES)	IC50 [1]	other results
CC1(C)Cc2nc(C3CCCC3)c([C@@H](F)c3ccc(C(F)(F)F)cc3)c(C3CCCCC3)c2[C@@H](O)C1	0.025 µM	IC50 [2]: 0.05 µM; bioavailability [4]: 44%; half-life [5]: 5 h; half-life [6]: 8.6 h; IC50 [3]: 0.007 µM; bioavailability [7]: 74%; half-life [8]: 7.2 h
